Reference: ChEMBL document CHEMBL1255223, “Structure-activity relationship study of first selective inhibitor of excitatory amino acid transporter subtype 1: 2-Amino-4-(4-methoxyphenyl)-7-(naphthalen-1-yl)-5-oxo-5,6,7,8-tetrahydro-4H-chromene-3-carbonitrile (UCPH-101)” (J Med Chem, 2010)
Activity calls are given as the source filed them. The calls are words filed in the database; no cut-off is given here.

How the values were obtained:
[1] = target: Excitatory amino acid transporter 1 (Homo sapiens, UniProt P43003); test: Inhibition of human EAAT1 expressed in HEK293 cells by [3H]D-Asp uptake assay; format: cell-based; conditions: for pIC50: hek293
Excitatory amino acid transporter 1, sequence (P43003 whole entry): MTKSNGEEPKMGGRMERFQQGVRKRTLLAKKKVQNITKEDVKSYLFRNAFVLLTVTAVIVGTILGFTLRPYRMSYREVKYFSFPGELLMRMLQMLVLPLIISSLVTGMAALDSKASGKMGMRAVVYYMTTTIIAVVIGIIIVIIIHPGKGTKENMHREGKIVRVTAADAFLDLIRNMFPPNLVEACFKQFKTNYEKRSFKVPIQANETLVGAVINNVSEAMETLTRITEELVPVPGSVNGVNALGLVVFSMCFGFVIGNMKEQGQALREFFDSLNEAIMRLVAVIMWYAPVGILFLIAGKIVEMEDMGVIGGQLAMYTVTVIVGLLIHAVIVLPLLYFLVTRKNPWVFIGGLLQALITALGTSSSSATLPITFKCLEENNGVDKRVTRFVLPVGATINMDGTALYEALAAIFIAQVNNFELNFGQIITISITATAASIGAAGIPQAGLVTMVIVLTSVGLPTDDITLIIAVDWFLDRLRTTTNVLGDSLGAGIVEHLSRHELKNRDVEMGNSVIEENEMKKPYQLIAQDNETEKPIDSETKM

[2] = target: Excitatory amino acid transporter 2 (Homo sapiens) (UniProt P43004); test: Inhibition of human EAAT2 expressed in HEK293 cells at 100 uM by [3H]D-Asp uptake assay; format: cell-based
Excitatory amino acid transporter 2 (Homo sapiens), sequence (P43004 whole entry): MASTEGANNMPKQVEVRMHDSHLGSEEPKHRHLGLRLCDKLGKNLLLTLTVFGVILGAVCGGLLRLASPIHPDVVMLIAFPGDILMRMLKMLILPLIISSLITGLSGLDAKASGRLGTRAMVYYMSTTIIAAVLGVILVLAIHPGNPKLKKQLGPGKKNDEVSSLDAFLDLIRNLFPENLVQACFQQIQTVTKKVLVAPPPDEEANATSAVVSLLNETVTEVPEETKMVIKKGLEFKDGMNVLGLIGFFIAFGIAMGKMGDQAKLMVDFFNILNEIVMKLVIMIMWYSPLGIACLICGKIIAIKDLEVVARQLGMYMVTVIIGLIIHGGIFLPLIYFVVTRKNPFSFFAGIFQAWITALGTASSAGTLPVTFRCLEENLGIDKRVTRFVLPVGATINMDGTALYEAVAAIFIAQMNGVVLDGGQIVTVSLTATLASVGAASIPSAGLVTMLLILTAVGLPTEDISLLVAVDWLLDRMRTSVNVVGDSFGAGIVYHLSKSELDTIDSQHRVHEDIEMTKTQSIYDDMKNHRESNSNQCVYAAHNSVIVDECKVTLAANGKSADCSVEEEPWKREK
How it was run: (§1)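 [3H]-D-Asp uptake was measured in HEK293 cell lines expressing EAAT2 or EAAT3. Each analogue was tested at the highest concentration possible for it (75, 100, 300 or 1000 μM) to assess inhibitory activity.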

[3] = target: T1, Excitatory amino acid transporter 3 (Homo sapiens) (UniProt P43005); test: Inhibition of human EAAT3 expressed in HEK293 cells at 100 uM by [3H]D-Asp uptake assay; format: cell-based; how it was run: as §1
T1 sequence (whole entry): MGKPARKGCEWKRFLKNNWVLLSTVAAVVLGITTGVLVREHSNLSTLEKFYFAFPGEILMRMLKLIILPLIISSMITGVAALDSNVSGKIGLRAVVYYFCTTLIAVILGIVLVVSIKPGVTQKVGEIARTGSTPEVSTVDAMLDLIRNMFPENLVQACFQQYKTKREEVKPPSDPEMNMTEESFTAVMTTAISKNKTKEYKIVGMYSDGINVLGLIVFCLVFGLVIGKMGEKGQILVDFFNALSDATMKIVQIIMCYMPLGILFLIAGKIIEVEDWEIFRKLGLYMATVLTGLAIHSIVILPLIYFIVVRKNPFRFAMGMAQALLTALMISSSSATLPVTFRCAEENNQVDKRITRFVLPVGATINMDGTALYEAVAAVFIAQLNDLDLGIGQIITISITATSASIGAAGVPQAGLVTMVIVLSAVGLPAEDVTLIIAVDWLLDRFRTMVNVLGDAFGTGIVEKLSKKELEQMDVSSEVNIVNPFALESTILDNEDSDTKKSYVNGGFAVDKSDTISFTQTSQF

[4] = target: T1, Excitatory amino acid transporter 3 (Homo sapiens); test: Inhibition of human EAAT3 expressed in HEK293 cells at 300 uM by [3H]D-Asp uptake assay; format: cell-based; how it was run: as §1
[5] = target: Excitatory amino acid transporter 2 (Homo sapiens) (UniProt P43004); test: Inhibition of human EAAT2 expressed in HEK293 cells at 300 uM by [3H]D-Asp uptake assay; format: cell-based; how it was run: as §1
[6] = target: T1, Excitatory amino acid transporter 3 (Homo sapiens); test: Inhibition of human EAAT3 expressed in HEK293 cells at 1000 uM by [3H]D-Asp uptake assay; format: cell-based; how it was run: as §1
[7] = target: Excitatory amino acid transporter 2 (Homo sapiens) (UniProt P43004); test: Inhibition of human EAAT2 expressed in HEK293 cells at 1000 uM by [3H]D-Asp uptake assay; format: cell-based; how it was run: as §1
[8] = target: Excitatory amino acid transporter 2 (Homo sapiens) (UniProt P43004); test: Inhibition of human EAAT2 expressed in HEK293 cells at 75 uM by [3H]D-Asp uptake assay; format: cell-based; how it was run: as §1
[9] = target: T1, Excitatory amino acid transporter 3 (Homo sapiens); test: Inhibition of human EAAT3 expressed in HEK293 cells at 75 uM by [3H]D-Asp uptake assay; format: cell-based; how it was run: as §1
Brain = test: Drug level in Sprague-Dawley rat brain at 10 mg/kg; format: ADME, organism-based; design: dose 10 mg/kg; conditions: in vivo
How it was run: (§2)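 Male Sprague-Dawley rats (225 g at arrival) received an oral dose of 10 mg/kg, formulated in 100% PEG400 (5 mL/kg). Three groups (n = 3/group) were sampled at 0.5, 1 and 2 h for cardiac EDTA plasma (under isoflurane) and whole brain homogenized in 70% acetonitrile. UPLC-MS/MS quantitation used an internal standard, with a brain limit of quantification of 10 ng/g.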

[10] = Terminal half life in Sprague-Dawley rat at 10 mg/kg; format: ADME, organism-based; design: dose 10 mg/kg; conditions: in vivo, read-out: beta t1/2; how it was run: as §2

| IC50 ([1]; read-out: IC50) | inhibition [2] | inhibition [3] | inhibition [4] | inhibition [5] | IC50 ([1]; read-out: pIC50 (converted)) | SMILES | other results |
| --- | --- | --- | --- | --- | --- | --- | --- |
| – | – | – | inactive | inactive | – | CC1C(C#N)=C(N)OC2=C1C(=O)CC(c1ccccc1)C2 (stereo unspecified) | – |
| > 100 µM | inactive | inactive | – | – | – | N#CC1=COC2=C(C(=O)CC(c3ccccc3)C2)C1c1ccccc1 (stereo unspecified) | pIC50 [1]: < 4 |
| – | – | – | inactive | inactive | – | COc1ccc(C2C(C#N)=C(N)OC3=C2C(=O)CC(c2cccc4ccccc24)C3)cc1 (stereo unspecified) | Drug uptake (Brain): < 10 ng/g; half-life [10]: 30 min |
| 5.1 µM | inactive | inactive | – | – | 4.79 µM | COc1ccc(C2C(C#N)=C(N)OC3=C2C(=O)CC(Cc2ccccc2)C3)cc1 (stereo unspecified) | – |
| 3.8 µM | – | – | – | – | 6.31 µM | N#CC1=C(N)OC2=C(C(=O)CC(c3ccccc3)C2)C1c1ccccc1 (stereo unspecified) | inhibition [6]: inactive; inhibition [7]: inactive |
| – | – | – | inactive | inactive | > 316 µM | CC1CC(=O)C2=C(C1)OC(N)=C(C#N)C2c1ccc2c(c1)OCO2 (stereo unspecified) | – |
| – | – | – | inactive | inactive | > 316 µM | N#CC1=C(N)OC2=C(C(=O)CCC2)C1c1ccccc1F (stereo unspecified) | – |
| > 100 µM | inactive | inactive | – | – | – | NC1=CC(c2ccccc2)C2=C(CC(c3ccccc3)CC2=O)O1 (stereo unspecified) | pIC50 [1]: < 4 |
| – | inactive | inactive | – | – | – | N#CC1=C(N)OC2=C(C(=O)CC(c3ccccc3)C2)C1c1ccccc1F (stereo unspecified) | – |
| > 300 µM | – | – | inactive | inactive | > 316 µM | COC(=O)C1=C(N)OC2=C(C(=O)CC(c3ccccc3)C2)C1c1ccccc1 (stereo unspecified) | – |

Continued, compound first:

| SMILES | IC50 ([1]; read-out: IC50) | inhibition [2] | inhibition [3] | inhibition [4] | inhibition [5] | IC50 ([1]; read-out: pIC50 (converted)) | other results |
| --- | --- | --- | --- | --- | --- | --- | --- |
| CC(=O)NC1=C(C#N)C(c2ccccc2)C2=C(CC(c3ccccc3)CC2=O)O1 (stereo unspecified) | > 100 µM | inactive | inactive | – | – | – | pIC50 [1]: < 4 |
| COc1ccc(C2C(C#N)=C(N)OC3=C2C(=O)CC(c2ccc4ccccc4c2)C3)cc1 (stereo unspecified) | 3.2 µM | – | – | inactive | inactive | – | – |
| N#CC1=C(N)OC2=C(C(=O)N[C@@H](c3ccccc3)C2)[C@@H]1c1ccccc1 (relative stereo) | > 300 µM | – | – | inactive | inactive | > 316 µM | – |
| N#CC1=C(N)OC2=C(C1)C(=O)CC(c1ccccc1)C2 (stereo unspecified) | – | – | – | inactive | inactive | > 316 µM | – |
| N#CC1=C(N)OC2=C(C(=O)N[C@H](c3ccccc3)C2)[C@@H]1c1ccccc1 (relative stereo) | > 300 µM | – | – | inactive | inactive | > 316 µM | – |
| CCO/C=N/C1=C(C#N)C(c2ccccc2)C2=C(CC(c3ccccc3)CC2=O)O1 (stereo unspecified) | > 1000 µM | – | – | – | – | – | pIC50 [1]: < 3; inhibition [6]: inactive; inhibition [7]: inactive |
| CC(C)(C)OC(=O)C1=C(N)OC2=C(C(=O)CC(c3ccccc3)C2)C1c1ccccc1 (stereo unspecified) | > 75 µM | – | – | – | – | > 158 µM | inhibition [8]: inactive; inhibition [9]: inactive |
| CC1C(C#N)=C(N)OC2=C1C(=O)CC(c1cccc3ccccc13)C2 (stereo unspecified) | 0.43 µM | inactive | inactive | – | – | 0.339 µM | – |
| N#CC1=C(N)OC2=C(C(=O)O[C@H](c3ccccc3)C2)[C@@H]1c1ccccc1 (relative stereo) | > 300 µM | – | – | inactive | inactive | > 316 µM | – |
| NC(=O)C1=C(N)OC2=C(C(=O)CC(c3ccccc3)C2)C1c1ccccc1 (stereo unspecified) | > 100 µM | inactive | inactive | – | – | – | pIC50 [1]: < 4 |
| N#CC1=C(N)OC2=C(C(=O)O[C@@H](c3ccccc3)C2)[C@@H]1c1ccccc1 (relative stereo) | > 300 µM | – | – | inactive | inactive | > 316 µM | – |
